We go through eight compounds from ChEMBL document CHEMBL4359886, “Imidazo[2,1-a]isoindole scaffold as an uncharted structure active on Leishmania donovani” (Eur J Med Chem, 2019).

Activity calls are given as the source filed them. The calls are words filed in the database; no cut-off is given here.

In data set [1] the test system is Leishmania donovani. Kind of data set: Antileishmanial activity against Leishmania donovani MHOM/ET/67/HU3 amastigotes harboring luciferase reporter gene infected in macrophage-differentiated human THP1 cells incubated for 72 hrs by luminescence based assay. Type of data set: functional, organism-based. The following applies: MHOM/ET/67/HU3, THP-1, 72 h. In a few lines:
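THP-1 cells were differentiated with PMA (20 ng/mL, 48 h), then kept 24 h in fresh medium. They were infected 24 h at 35 °C with stationary luciferase-expressing promastigotes at a macrophage:parasite ratio of 1:10, and free parasites were washed off. Compounds were added at 0.62–40 μM for 72 h at 37 °C. Cells were lysed with 0.1% Triton X-100 and luminescence read. EC50 from three independent experiments in triplicate.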
On the technique in general: A reporter such as luciferase makes a cellular process visible.

For data set [2], the system named is Leishmania donovani. Kind of data set: Antileishmanial activity against Leishmania donovani promastigotes harboring 3-Luc gene assessed as decrease in intracellular ATP level using DMNEP-D-luciferin as substrate at 5 to 50 uM measured for 10 mins by luminescence based assay. Format: functional, organism-based. In a few lines:
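3-Luc promastigotes at 20×10^6 cells/mL in serum-free, phenol-red-free RPMI 1640 containing 50 µM DMNPE-D-luciferin. Once luminescence was stable, compound (5–50 µM) was added and luminescence of the live parasites followed in real time. Expressed as percent of untreated parasites. Parasites given 1.5 µM 1,4-naphthoquinone served as control.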

Data set [3] can be described thus: Cytotoxicity against macrophage-differentiated human THP1 cells assessed as reduction in cell viability incubated for 72 hrs by MTT assay. Type of data set: cell-based. The following applies: macrophage-differentiated THP-1 cells. In a few lines: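 THP-1 cells (3×10^4 per well) were differentiated with PMA (20 ng/mL, 48 h), then kept 24 h in fresh RPMI-1640 with 10% hiFBS. They were exposed to increasing compound concentrations for 72 h at 37 °C, then read by MTT reduction. CC50 is the 50% reduction versus untreated controls. Three independent experiments in triplicate.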
On the technique in general: Tetrazolium assays rely on reduction of a dye to a coloured formazan, in cell work by metabolically active cells.

Data set [4] is described as follows: Cytotoxicity against human MRC5 cells assessed as reduction in cell viability incubated for 72 hrs by MTT assay. Type of data set: cell-based. In a few lines: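 MRC5-SV2 (SV40-transformed human lung fibroblasts) were grown in DMEM with 10% hiFBS at 37 °C, 5% CO₂. Cells were exposed to increasing compound concentrations for 72 h at 37 °C, followed by MTT reduction. CC50 is the concentration reducing proliferation by 50% versus untreated cells. Three independent experiments in triplicate.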

The nature of data set [5]: Selectivity index, ratio of CC50 for macrophage-differentiated human THP1 cells to EC50 for Leishmania donovani MHOM/ET/67/HU3 amastigotes harboring luciferase reporter gene infected in macrophage-differentiated human THP1 cells. Format: toxicity. The conditions noted are these: macrophage-differentiated THP-1 cells, read-out: Ratio CC50/EC50. In a few lines:
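CC50 came from PMA-differentiated THP-1 cells exposed to compound for 72 h at 37 °C and read by MTT reduction (three independent experiments, triplicate). This was divided by the EC50 against intracellular amastigotes, measured by luciferase luminescence after 72 h of treatment.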

In data set [6] the test system is Leishmania donovani. Put plainly: Antileishmanial activity against Leishmania donovani promastigotes incubated for 72 hrs by MTT assay. Format: functional, organism-based. In a few lines: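 Promastigote proliferation was followed for 72 h in the presence of compound, then read by MTT reduction. EC50 is the concentration giving 50% inhibition of proliferation, from three independent experiments.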

In data set [7] the test system is Leishmania donovani. Put plainly: Antileishmanial activity against Leishmania donovani promastigotes harboring 3-Luc gene assessed as decrease in intracellular ATP level at 5 to 50 uM using DMNEP-D-luciferin as substrate pretreated for 4 hrs followed by substrate addition measured for 10 mins by luminescence based assay. Format: functional, organism-based. In a few lines: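 3-Luc promastigotes, which express cytoplasmic luciferase, at 20×10^6 cells/mL in serum-free, phenol-red-free RPMI 1640, incubated with 5, 10, 20, 30, 40 or 50 µM compound for 4 h at 26 °C. DMNPE-D-luciferin then added to 50 µM final, and luminescence recorded for 10 min. Values given as percent of untreated parasites. 1.5 µM 1,4-naphthoquinone used as respiratory-chain-inhibited control.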

Data set [8] concerns Leishmania donovani. Put plainly: Induction of mitochondrial membrane depolarization in Leishmania donovani promastigotes at 30 uM incubated for 4 hrs by Rhodamine 123 dye-based flow cytometric assay. Format: functional, organism-based. In a few lines:
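Promastigotes at 20×10^6 cells/mL in serum-free, phenol-red-free RPMI 1640 were incubated with compound for 4 h. Rh123 (0.5 µg/mL) was added for 10 min, unbound probe was washed off, and intracellular accumulation was read by flow cytometry (ex 488/em 520 nm). Parasites given 10 mM KCN served as the dysfunctional-mitochondrion control.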
Background: A flow cytometer gives signals particle by particle.

Data set [9] has as its system Leishmania donovani. Kind of data set: Induction of plasma membrane permeabilization in Leishmania donovani promastigotes by sytox green-based fluorescence assay. Format: functional, organism-based. In a few lines: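 Promastigotes at 20×10^6/mL in serum-free, phenol-red-free RPMI 1640 containing 1 µM SYTOX green received compound (10–50 µM tested). Fluorescence increase (ex 485/em 520 nm) was followed in real time. Triton X-100 (0.1% final) was then added to give full permeabilization, taken as 100%.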

Data set [10] concerns Leishmania donovani. Kind of data set: Antileishmanial activity against Leishmania donovani promastigotes incubated for 4 hrs by MTT assay. Format: functional, organism-based. In a few lines: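 L. donovani promastigotes at 20×10^6 cells/mL in RPMI 1640 without serum or phenol red were exposed to compound for 4 h at 26 °C. MTT was then added (0.5 mg/mL final) for 2 h, and formazan was solubilized with 0.5% SDS final. A595 was read. IC50 is the concentration inhibiting MTT reduction by 50%. Run in triplicate, repeated at least twice.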

Data set [11] has as its system Leishmania donovani. Put plainly: Induction of plasma membrane permeabilization in Leishmania donovani promastigotes assessed as formation of blebbings in plasma membrane at EC70 incubated for 12 hrs by transmission electron microscopic method. Type of data set: functional, organism-based.
Data set [12] has as its system Leishmania donovani. Kind of data set: Induction of mitochondrial membrane depolarization in Leishmania donovani promastigotes assessed as swelling of mitochondrial cristae at EC70 incubated for 12 hrs by transmission electron microscopic method. Type of data set: functional, organism-based.

What is called EC50 is the midpoint of the concentration-response curve. Usually CC50 stands for the concentration giving 50% cytotoxicity. The term IC50 denotes the point on the concentration scale where inhibition reaches its midpoint. Low readings indicate greater potency in that assay, high ones weaker potency in that assay. With `OC1(Cc2ccc(Cl)cc2)c2c(Cl)ccc(Cl)c2C2=NCCN21` (stereo not given), the half-maximal effective concentration (EC50) in data set [1] turned out to be 2.62 µM; in data set [6], 13.3 µM. The result in [2], in data set [7] and in data set [8] was Active. Also, the CC50 at 72 h is 68.7 µM in [3] and 33.8 µM in [4]. Besides, in data set [5], the selectivity ratio was found to be 26.2. For the same compound, the Activity entry in data set [9] is “Dose-dependent effect”. The same compound returned an IC50 in data set [10] of 14.4 µM.

Compound `OC1(Cc2ccccc2)c2ccccc2C2=NCCN21` (stereo not given) had an EC50 in data set [1] of 27.8 µM. The CC50 at 72 h in data set [3] was over 200 µM; in data set [4] it was 182 µM.

Turning to `OC1(Cc2ccc(Cl)cc2)c2ccccc2C2=NCCN21` (stereo not given), the EC50 in data set [1] is 2.1 µM; in [6], 11.8 µM. In addition, the CC50 at 72 h came out at 145 µM in [3] and 80 µM in data set [4]. Also, the selectivity ratio in data set [5] was found to be 69.1.

With `C[C@@H]1[C@H](O)[C@@H](C)/C=C/C=C/C=C/C=C/C=C/C=C/C=C/[C@H](O[C@@H]2O[C@H](C)[C@@H](O)[C@H](N)[C@@H]2O)C[C@@H]2O[C@](O)(C[C@@H](O)C[C@@H](O)[C@H](O)CC[C@@H](O)C[C@@H](O)CC(=O)O[C@H]1C)C[C@H](O)[C@H]2C(=O)O` [AMPHOTERICIN B], the CC50 at 72 h worked out at 16 µM in data set [3] and 12 µM in data set [4].

Consider `CSc1ccc(CC2(O)c3c(Cl)ccc(Cl)c3C3=NCCN32)cc1` (stereo not given), for which, in data set [1], the EC50 stood at 6.65 µM. The values for the cytotoxic concentration (CC50) at 72 h in data set [3] and in data set [4] were 84.4 µM and 77.4 µM, respectively. For the same compound, the selectivity ratio in [5] was determined as 12.7.

Consider `OC1(Cc2ccccc2Cl)c2c(Cl)ccc(Cl)c2C2=NCCN21` (stereo not given), for which the EC50 in data set [1] amounted to 4.16 µM. Also, the CC50 at 72 h came out at 82 µM in data set [3] and 41 µM in data set [4]. In addition, the selectivity ratio in data set [5] was found to be 19.7.

With `CSc1ccc(CC2(O)c3cc(Cl)c(Cl)cc3C3=NCCN32)cc1` (stereo not given), the EC50 was 1 µM in data set [1] and 2.1 µM in data set [6]. For the same compound, the result in data set [2], in data set [7], in [8], in data set [11] and in [12] was Active. Also, the CC50 at 72 h was determined as 31.1 µM in data set [3] and 8.48 µM in data set [4]. Also, the selectivity ratio in data set [5] was determined as 31.1. In addition, in [9], the Activity result was “Dose-dependent effect”. Further, the IC50 in [10] was 7.3 µM.

For `OC1(Cc2ccc(Cl)cc2)c2cc(Cl)c(Cl)cc2C2=NCCN21` (stereo not given), the values for the EC50 in data set [1] and in data set [6] were 2.95 µM and 6.9 µM, respectively. For the same compound, the CC50 at 72 h in data set [3] turned out to be 31.9 µM; in data set [4] it was 8.91 µM. The selectivity ratio in [5] was 10.8.
